In the library only some 4.5% were active in any assay of this set; here they are far more common.
TAAR1 agonist = human TAAR1 agonism; Q96RJ0; CHO RD-HGA16 TAAR1, Fluo-8 calcium fluorescence; vehicle wells 0%, saturating PEA agonist 100%; activation, % at 3 µM; 360,000 tested, 0.99% active;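 active means activation above the mean activation of all test compounds in the run plus 3 SD, cut at about 38% in these data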
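Assay system – CHO-derived RD-HGA16 cells with stable Gα16 and human TAAR1 · Compound dosing – one-point dosing at 3 µM (nominal) · Incubation – 17-24 h seeding, 75 min 37 °C dye, 30 min RT · Measured by – kinetic Fluo-8 calcium fluorescence · Control set – DMSO vehicle as 0%, PEA at EC100 as 100% · Repeats – single well for each compound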
TAAR1 antag = human TAAR1 antagonism | inhibition, % at 3 µM | AID 624466 | CHO RD-HGA16 TAAR1, Fluo-8 calcium fluorescence, antagonist | 360,000 tested, 1.5% active | Q96RJ0;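 active means inhibition above a per-plate cutoff, the mean inhibition of test compounds on that plate plus 3 SD, cut at about 49% in these data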
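Assay system: CHO-derived RD-HGA16 cells stably expressing human TAAR1 plus Gα16. Timing: 140 s kinetic read after compound, 140 s after agonist. Technique: kinetic Fluo-8 calcium fluorescence measurement. Measure: % inhibition of agonist calcium response.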
CHO parental Ca = counter-screen: ATP calcium response change in parental CHO cells; parental CHO-K1, ATP-induced calcium, Fluo-8 fluorescence; inhibition, % at 5.6 µM; 330,000 tested, 0.63% active;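 active means inhibition above that plate's mean sample inhibition plus 3 SD, cut at about 26% in these data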
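Material: parental CHO cells / Compound: single nominal dose of 5.6 µM per compound / Signal: Fluo-8 fluorescence / Replicates: singlicate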
OX1R antag-1 = OX1R (human) antagonism; OX1R-expressing cells, FRET antagonist read-out; inhibition, % at 6.6 µM; 330,000 tested, 1.8% active; in the data active means inhibition mostly above about 38%, no sharp cut-off; inactive means mostly below about 40%
Target sequence (O43613 whole entry, looked up): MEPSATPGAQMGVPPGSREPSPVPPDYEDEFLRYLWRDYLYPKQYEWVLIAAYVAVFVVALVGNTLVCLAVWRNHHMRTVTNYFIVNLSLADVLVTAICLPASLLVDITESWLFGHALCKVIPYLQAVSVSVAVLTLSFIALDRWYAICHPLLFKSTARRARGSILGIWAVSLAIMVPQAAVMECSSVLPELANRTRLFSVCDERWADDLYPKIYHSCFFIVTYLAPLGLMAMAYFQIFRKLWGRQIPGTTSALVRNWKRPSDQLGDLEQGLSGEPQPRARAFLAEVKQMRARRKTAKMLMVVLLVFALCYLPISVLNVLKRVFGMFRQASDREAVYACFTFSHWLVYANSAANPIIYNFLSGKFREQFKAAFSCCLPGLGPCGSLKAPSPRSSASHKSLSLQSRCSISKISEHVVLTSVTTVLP
OX1R antag-2 = antagonists of human orexin 1 receptor. 330,000 tested, 0.43% active. CHO/OX1R cells, Fluo-8 calcium fluorescence, orexin A. AID 434989. inhibition, % at 5 µM;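 active means inhibition above its plate's threshold, mean inhibition of all tested compounds on the plate plus 3 SD, cut at about 37% in these data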
GPR7 antag = antagonists of human GPR7 (neuropeptides B/W receptor 1); GPR7-expressing cells, fluorescence antagonist assay; inhibition, % at 4.4 µM; 290,000 tested, 1.1% active; in the data active means inhibition above about 16%, passing the limit was not always enough;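 further: cells stimulated with the agonist NPW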
Target sequence (P48145 whole entry, looked up): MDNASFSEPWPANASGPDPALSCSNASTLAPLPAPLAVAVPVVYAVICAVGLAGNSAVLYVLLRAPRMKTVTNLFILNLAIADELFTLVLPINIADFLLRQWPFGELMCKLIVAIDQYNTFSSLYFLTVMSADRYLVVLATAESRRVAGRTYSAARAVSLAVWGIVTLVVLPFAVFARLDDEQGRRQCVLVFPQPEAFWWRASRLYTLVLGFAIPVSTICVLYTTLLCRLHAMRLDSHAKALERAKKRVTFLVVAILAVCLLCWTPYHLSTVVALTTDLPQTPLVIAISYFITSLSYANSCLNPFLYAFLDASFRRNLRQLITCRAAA
Large screens that a line does not name were inactive.

Cc1ccc(S(=O)(=O)N2CCN(c3nc(C)nc4sc(C)c(C)c34)CC2)cc1	GPR7 antag 14 (no result: TAAR1 agonist, TAAR1 antag, CHO parental Ca, OX1R antag-1, OX1R antag-2)
CNS(=O)(=O)c1cc(S(=O)(=O)NC)c2cccc3c2c1NC3=O	OX1R antag-1 66
CCn1c2ccccc2c2cc(CN3CCN(Cc4cc(OC)ccc4O)CC3)ccc21	OX1R antag-1 49.6
COc1cc2c(cc1NC(=O)C(C)Sc1ccc(NC(C)=O)cc1)oc1ccccc12 (centres undefined)	TAAR1 antag 50
O=C(CN1CCN(c2ccccc2O)CC1)Nc1cc([N+](=O)[O-])ccc1Cl	OX1R antag-1 58
COc1ccc(-c2ncncc2-c2csc(C)n2)c(O)c1	GPR7 antag 17
CCCCCOC(=O)c1ccc(NC(=O)c2cccc(NC(=O)c3ccccc3C(=O)O)c2)cc1	none
C=CCN1C(=O)c2ccc(C(=O)OCC(=O)N(CC)C3CCS(=O)(=O)C3)cc2C1=O (centres undefined)	OX1R antag-1 42 (no result: GPR7 antag)
O=C1CN(C(=O)c2ccccc2Br)C(c2ccc(F)cc2)c2cc(F)ccc2N1 (centres undefined)	TAAR1 agonist 41
O=C(CC12CC3CC(CC(C3)C1)C2)NCC(=O)N1CCc2ccccc2C1	none
OC(c1ccccc1)(c1ccccc1)C1CCN(CCCOc2ccc(F)cc2)CC1	TAAR1 agonist 39 (no result: CHO parental Ca, OX1R antag-1, OX1R antag-2, GPR7 antag)
Cc1ccc(C(C)C)cc1NC(=O)Nc1ccc([N+](=O)[O-])cc1	CHO parental Ca 55
O=C(O)c1ccc2c(c1)S(=O)(=O)c1cc(N3CCN(c4ncccn4)CC3)ccc1C2=O	none (no result: CHO parental Ca, OX1R antag-1, OX1R antag-2, GPR7 antag)
CN(c1cccc(Cl)c1)S(=O)(=O)c1cccc(C(=O)Nc2nc3ccccc3[nH]2)c1	TAAR1 antag 61
Cc1nc(SCC(=O)Nc2nc3ccccc3s2)c(C#N)c(C)c1C	OX1R antag-1 53
O=C(COc1ccccc1)Nc1nnc(S(=O)(=O)N2CCCCCC2)s1	none
O=C1c2ccccc2C(=O)c2c(O)c(O)cc(O)c21	OX1R antag-1 28 (no result: GPR7 antag)
CNC(=O)c1nnsc1S(=O)(=O)c1ccc(Cl)cc1	GPR7 antag 26 (no result: CHO parental Ca, OX1R antag-1, OX1R antag-2)
O=C(NCCc1ccccc1)c1ccc(CS(=O)(=O)c2ccc(Br)cc2)o1	none
Cc1ccc(S(=O)(=O)N2CCC[C@H]2C(=O)Nc2ccccc2C)cc1	OX1R antag-1 47.5 (no result: GPR7 antag)
O=C(/C=C/c1ccc([N+](=O)[O-])cc1)OCC(=O)N1CCOCC1	OX1R antag-1 69.7 (no result: GPR7 antag)
COc1cccc(-c2cccc(-c3nc(C(=O)NCCCN4CCOCC4)cc4c3[C@H](CCO)N(S(=O)C(C)(C)C)C4)c2)c1 (some centres undefined)	TAAR1 antag 52 (no result: CHO parental Ca, OX1R antag-1, OX1R antag-2, GPR7 antag)
Cc1cccc(OCC(=O)NCC(=O)N/N=C/c2c(C)[nH]c3ccccc23)c1	TAAR1 antag 52.0
CCOc1cccc(C(=O)Nc2nc(-c3ccc(S(=O)(=O)N4CCOCC4)cc3)cs2)c1	TAAR1 antag 53
CC(C)(C)C(=O)/C=c1\[nH]c(=O)/c(=C\c2ccc(F)cc2)s1	none
O=[N+]([O-])c1ccc(N2CCN(C(=S)Nc3ccccc3)CC2)cc1	none
S=C(NCc1ccc(Cl)cc1Cl)NC1CCCCC1	CHO parental Ca 28
CN(C(=O)COC(=O)CCCN1C(=O)c2cccc3cccc(c23)C1=O)C1CCS(=O)(=O)C1 (centres undefined)	OX1R antag-1 67 (no result: GPR7 antag)
Cc1ccc(S(=O)(=O)NCCC(=O)NCCSc2ccc(Br)cc2)cc1	none
Cc1c(-c2nc(-c3ccc(C(C)(C)C)cc3)no2)n(C)oc1=O	none
O=C(NCC1CCCO1)c1ccc(NS(=O)(=O)c2cccc([N+](=O)[O-])c2)cc1 (centres undefined)	none
O=C(NC(Nc1nc2ccc([N+](=O)[O-])cc2s1)(C(F)(F)F)C(F)(F)F)c1ccccc1Cl	TAAR1 antag 54.8, CHO parental Ca 33.5, OX1R antag-1 89.7, GPR7 antag 42.6
Nc1ccc(C(=O)Nc2ccc(OC(F)(F)C(F)F)c(NC(=O)c3ccc(N)cc3)c2)cc1	none
Cc1csc2ncnc(N3CCN(S(=O)(=O)c4cccc(C(F)(F)F)c4)CC3)c12	CHO parental Ca 59, OX1R antag-1 56
Cc1ccc(S(=O)(=O)N2CCN(C(=O)CSc3ccc(Cl)cc3)CC2)cc1	none
CCNC(=O)N(C)[C@H]1C[C@@H](c2ccccc2)N(C(C)=O)C[C@H]1CO	none (no result: CHO parental Ca, OX1R antag-1, OX1R antag-2, GPR7 antag)
Cc1cc(Cl)ccc1NC(=S)NCCC(c1ccccc1)c1ccccc1	CHO parental Ca 37, OX1R antag-2 45
COc1ccc(/C=C(/C(=O)c2cccs2)N2C=CC=CC2=C(C#N)C#N)cc1	TAAR1 antag 56 (no result: CHO parental Ca, OX1R antag-1, OX1R antag-2)
CC(C)(C)OC(=O)N1CCC[C@H]1C(=O)N1CCC[C@H]1C(=O)NCc1ccc(F)cc1F	none (no result: CHO parental Ca, OX1R antag-1, OX1R antag-2, GPR7 antag)
O=C(Nc1ccccc1F)C1CCCN1S(=O)(=O)c1ccc(Cl)cc1 (centres undefined)	OX1R antag-1 46.2 (no result: GPR7 antag)
CC1CN(C(=O)c2cc([N+](=O)[O-])cc([N+](=O)[O-])c2)CC(C)O1 (centres undefined)	OX1R antag-1 62
COc1ccc(N=C2NC(=O)S/C2=C\c2ccc(N(C)C)cc2)cc1	TAAR1 antag 58, CHO parental Ca 37
Cc1ccc(C(=O)N2CC(C)OC(C)C2)cc1[N+](=O)[O-] (centres undefined)	none
COc1ccc(OC)c(/C=C/C(=O)Nc2ccc3c(c2)CCC3)c1	OX1R antag-1 69
CCOCCCNC(=O)c1ccc(CS(=O)(=O)Cc2cccc(C)c2)o1	none
CC(C)c1ccc(NC(=O)NC(C)c2ccc3c(c2)OCO3)cc1 (centres undefined)	none
CCn1c(=O)c2c(nc(SCC(=O)Nc3ccccc3)n2C)n(C)c1=O	none
CCOC(=O)c1cnn(-c2ncnc3sc4c(c23)CCC4)c1N	none
CN(C)c1ccc(N=Nc2ccc3ncccc3c2)cc1	none (no result: CHO parental Ca, OX1R antag-1, OX1R antag-2, GPR7 antag)
Nc1nc2n(n1)C(c1ccc(F)cc1)CC(c1ccc(F)cc1)N2 (centres undefined)	none
O=C(CNC(=O)c1ccccc1)NCC(=O)OCC(=O)c1ccc([N+](=O)[O-])cc1	OX1R antag-1 54.4
CN1/C(=C\C(=O)c2ccco2)C(C)(C)c2ccccc21	TAAR1 antag 57.5, CHO parental Ca 70.9
Cc1ccccc1Nc1nc(N)nc(CCl)n1	none
CN(C)C(=O)c1cccc(-c2cccc(-c3nc(C(=O)NCc4ccccc4)cc4c3[C@@H](CCO)N(S(=O)C(C)(C)C)C4)c2)c1 (some centres undefined)	TAAR1 antag 61 (no result: CHO parental Ca, OX1R antag-1, OX1R antag-2, GPR7 antag)
COc1ccc2nc3cccc(OC)c3nc2c1	OX1R antag-1 42
Cc1noc(C)c1S(=O)(=O)N(C)C[C@@H]1OCc2cnnn2CCCC(=O)N([C@@H](C)CO)C[C@@H]1C	none (no result: CHO parental Ca, OX1R antag-1, OX1R antag-2, GPR7 antag)
O=[N+]([O-])c1ccc(N2CCN(C(=S)NC3CCCCC3)CC2)cc1	TAAR1 antag 52.3, CHO parental Ca 32.6, OX1R antag-2 48.8
O=C(CCNS(=O)(=O)c1ccc(Br)cc1)NNC(=O)C1COc2ccccc2O1 (centres undefined)	none (no result: GPR7 antag)
O=C(Cc1ccccc1)Nc1nc2ccccc2[nH]1	none
Nc1ccc(-c2cc(-c3cccc(N)c3)nc(-c3ccccc3)n2)cc1	GPR7 antag 28.7
O=C(O)c1ccc(N/N=C/c2ccc(OC(=O)c3ccccc3Cl)cc2)cc1	TAAR1 antag 58
